Measurements reported in ChEMBL document CHEMBL4477171, “Identification of PTP1B and α-Glucosidase Inhibitory Serrulatanes from Eremophila spp. by Combined use of Dual High-Resolution PTP1B and α-Glucosidase Inhibition Profiling and HPLC-HRMS-SPE-NMR” (J Nat Prod, 2016).
pIC50: −log10 of the molar value. Each block holds one compound with its values, some of them ahead of it. Calls of active or inactive are those of the source. No cut-off for these calls is given here.

Key:
[1] = biological target: T1, Tyrosine-protein phosphatase non-receptor type 1 (Homo sapiens, UniProt P18031); test: Inhibition of GST-tagged human PTP1B expressed in Escherichia coli using pNPP substrate assessed as reduction in p-nitrophenol release
T1 sequence (P18031 whole entry): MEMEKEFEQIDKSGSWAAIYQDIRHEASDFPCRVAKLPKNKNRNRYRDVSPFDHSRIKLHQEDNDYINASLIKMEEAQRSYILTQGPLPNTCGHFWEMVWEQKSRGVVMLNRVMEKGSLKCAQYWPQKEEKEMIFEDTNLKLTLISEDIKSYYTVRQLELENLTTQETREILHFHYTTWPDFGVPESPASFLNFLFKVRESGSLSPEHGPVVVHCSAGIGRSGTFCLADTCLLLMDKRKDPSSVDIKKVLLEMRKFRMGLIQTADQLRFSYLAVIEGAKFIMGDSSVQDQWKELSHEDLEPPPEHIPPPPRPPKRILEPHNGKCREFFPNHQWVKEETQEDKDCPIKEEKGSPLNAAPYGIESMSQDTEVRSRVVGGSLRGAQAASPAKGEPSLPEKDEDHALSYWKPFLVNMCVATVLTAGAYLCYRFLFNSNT
Method in brief: (§1)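 Compounds were dissolved in MeOH as dilution series, dispensed in triplicate and dried. Residues were taken up in DMSO in 50 mM Tris/50 mM bis-Tris buffer with 100 mM NaCl, pH 7.0, at 25 °C. Final conditions were 10% DMSO, 1 mM EDTA, 0.5 mM pNPP and 2 mM DTT. After a 10 min preincubation, recombinant human PTP1B (0.05 μg/well) was added to start the reaction. A405 was read every 30 s for 10 min. Inhibition was calculated from the rate slope against the blank, and IC50 from dose–response curves.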

Saccharomyces cerevisiae = test: Inhibition of Saccharomyces cerevisiae alpha-glucosidase type-1 pre-incubated for 10 mins before pNPG substrate addition assessed as reduction in p-nitrophenol release
Method in brief: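 Dried residues were dissolved in 25% DMSO in 0.1 M phosphate buffer, pH 6.9, at 25 °C. α-Glucosidase was added to 0.25 U/mL final (6.25% DMSO final) and preincubated for 10 min. The reaction was started with pNPG (1.25 mM final). A405 was read every 30 s for 10 min, and inhibition was taken from the cleavage rate relative to the blank.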

[2] = biological target: T2, Tyrosine-protein phosphatase non-receptor type 1 (Homo sapiens) (UniProt P18031); test: (§2) Inhibition of recombinant human PTP1B preincubated for 10 mins followed by protein addition using pNPP substrate; method in brief: as §1
T2 sequence (whole entry): T1 sequence (P18031 whole entry)

[3] = biological target: T1, Tyrosine-protein phosphatase non-receptor type 1; test: as §2; method in brief: as §1

- pIC50 [1]: 5.23
Structure (SMILES): C=C1CC[C@@H]2[C@H]1[C@H]1[C@@H](C(C)CC(=O)C=C(C)C)CC[C@]12C (stereo partly specified)

- inhibition (Saccharomyces cerevisiae): Active
Structure (SMILES): C[C@@H](CO)CCC[C@H](C)[C@@H]1CC[C@@H](C)c2c(O)cc(C(=O)O)cc21

- pIC50 [1]: 5.12 to 5.46
Structure (SMILES): COc1cc(O)c2c3c1-c1ccc(O)cc1[C@@H]1Oc4ccccc4[C@@H](CC2=O)[C@@H]31

- pIC50 [1]: 5.12 to 5.46
Structure (SMILES): O=C1C[C@]2(O)c3ccccc3O[C@H]3c4cc(O)ccc4-c4c(O)cc(O)c1c4[C@@H]32 [OHIOENSIN F]

- pIC50 [1]: 5.11
Structure (SMILES): C=C(CCC=C(C)C)[C@H]1CC[C@]2(C)CCCC(=C)[C@H]2C1 [LOBOPHYTUMIN C]

- inhibition [2]: Active
Structure (SMILES): C[C@H](CCC[C@H](C)[C@@H]1CC[C@@H](C)c2c1cc(C(=O)O)c(O)c2O)COC(=O)/C=C/c1ccc(O)c(O)c1

- pIC50 [1]: 5.12 to 5.46
Structure (SMILES): O=C1c2c(O)cc(O)c3c2[C@@H]2[C@@H](c4ccccc4O[C@H]2c2cccc(O)c2-3)[C@H]1O [OHIOENSIN G]

- inhibition [2]: Active
Structure (SMILES): C[C@H](CCC[C@H](C)[C@@H]1CC[C@@H](C)c2c(O)cc(C(=O)O)cc21)COC(=O)CCc1ccccc1

- pIC50 [1]: 5.82
Structure (SMILES): CC1=CCC[C@H]2[C@@H](C)[C@@](C)(CC3=C(O)C(=O)C=C(CCCS(=O)(=O)O)C3=O)CC[C@]12C

- pIC50 [3]: 5.12
Structure (SMILES): CCCC(=O)OC[C@H](C)CCC[C@H](C)[C@@H]1CC[C@@H](C)c2c1cc(C(=O)O)c(O)c2O

- pIC50 [1]: 5.12 to 5.46
Structure (SMILES): O=C1C[C@@H]2c3ccccc3O[C@H]3c4cc(O)ccc4-c4c(O)cc(O)c1c4[C@H]23 [OHIOENSIN A]

- inhibition [2]: Active
Structure (SMILES): CC(C)=CCC(=O)OC[C@H](C)CCC[C@H](C)[C@@H]1CC[C@@H](C)c2c(O)cc(C(=O)O)cc21

- pIC50 [3]: 2.90
Structure (SMILES): C[C@@H](CO)CCC[C@H](C)[C@@H]1CC[C@@H](C)c2c1cc(C(=O)O)c(O)c2O

- pIC50 [1]: 5.26
Structure (SMILES): OC[C@H]1O[C@@H](O[C@@H]2c3ccccc3[C@H](O)C[C@H]2O)[C@H](O)[C@@H](O)[C@@H]1O

- inhibition [2]: Active
Structure (SMILES): CC(C)=CCC[C@H](C)[C@@H]1CC[C@@H](C)c2c1cc(C(=O)O)c(O)c2O

- inhibition (Saccharomyces cerevisiae): Active
Structure (SMILES): COc1cc(O)c2c(c1)O[C@H](c1ccc(O)cc1)CC2=O

- pIC50 [3]: 5.20
Structure (SMILES): C[C@H](CCC[C@H](C)[C@@H]1CC[C@@H](C)c2c(O)cc(C(=O)O)cc21)COC(=O)/C=C/c1ccccc1

- inhibition (Saccharomyces cerevisiae): Active
Structure (SMILES): C/C(=C\CC[C@H](C)[C@@H]1CC[C@@H](C)c2c(O)cc(C(=O)O)cc21)CO

- pIC50 [3]: 5.46
Structure (SMILES): CC(C)CC(=O)OC[C@H](C)CCC[C@H](C)[C@@H]1CC[C@@H](C)c2c1cc(C(=O)O)c(O)c2O

- inhibition [2]: Active
Structure (SMILES): COc1cc(/C=C/C(=O)OC[C@H](C)CCC[C@H](C)[C@@H]2CC[C@@H](C)c3c2cc(C(=O)O)c(O)c3O)ccc1O

- inhibition (Saccharomyces cerevisiae): Active
Structure (SMILES): C/C(C=O)=C\CC[C@H](C)[C@@H]1CC[C@@H](C)c2c(O)cc(C(=O)O)cc21
